Assay outcomes (PubChem)
TAAR1 antag = human TAAR1 antagonists, primary screen, Fluo-8 calcium fluorescence, CHO RD-HGA16 cells; Trace amine-associated receptor 1 (Homo sapiens), Q96RJ0; antagonist; inhibition, % at 3 µM; 360,000 compounds, 1.5% hits;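 active = inhibition above a per-plate cutoff, the mean inhibition of test compounds on that plate plus 3 SD, cut at about 49% in these data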;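 note: 0% = DMSO plus EC80 beta-PEA response and 100% = DMSO alone without agonist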
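Test system – hTAAR1-expressing CHO RD-HGA16 cells, Gα16-coupled · Reagent – β-PEA at EC80 concentration, post-compound challenge · Compound dosing – 3 µM, single point · Timing – 140 s kinetic read after compound, 140 s after agonist · Detection – Fluo-8 intracellular calcium dye fluorescence, real-time kinetic reads · Control set – DMSO and EC80 PEA controls · Repeats – n of 1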
Platelet DG rel = inhibitors of platelet dense granule secretion, primary screen, cell-based, MLPCN, human platelets. human platelet-rich plasma, SFLLRN dense granule ATP release, luminescence. inhibition, %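 (compounds screened at 7.5 µM in platelet-rich plasma)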. 300,000 compounds, 0.22% hits. AID 1663, 2009;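 active = mean replicate score, as percent of positive control, at or above 50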
Rce1 inh = yeast Rce1p protease inhibitors, primary screen, biochemical, fluorescence, cell-free homogeneous. yeast membranes, quenched prenylated peptide cleavage fluorescence. calls only. CAAX prenyl protease 2 (Saccharomyces cerevisiae (strain ATCC 204508 / S288c)), Q03530. AID 2563, 2010. 290,000 compounds, 0.27% hits;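 active = fall in fluorescence gain of 50% or more versus controls, with final raw signal at or below 3038400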;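 note: plate controls were neutral control wells for no effect and wells lacking membranes for full effect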
VLA-4 inh = inhibition in human VLA-4 binding assay, primary screen, VLA-4 allosteric modulator project, MLPCN library, flow cytometry, VLA-4 expressing cells | Integrin alpha-4 (Homo sapiens), P13612 | ligand binding flow cytometry | inhibition, % (about 7 µM as worked out from the volumes in the protocol) | 330,000 compounds, 0.2% hits; in the data active = inhibition above about 50%
Target sequence (P13612 whole entry, looked up): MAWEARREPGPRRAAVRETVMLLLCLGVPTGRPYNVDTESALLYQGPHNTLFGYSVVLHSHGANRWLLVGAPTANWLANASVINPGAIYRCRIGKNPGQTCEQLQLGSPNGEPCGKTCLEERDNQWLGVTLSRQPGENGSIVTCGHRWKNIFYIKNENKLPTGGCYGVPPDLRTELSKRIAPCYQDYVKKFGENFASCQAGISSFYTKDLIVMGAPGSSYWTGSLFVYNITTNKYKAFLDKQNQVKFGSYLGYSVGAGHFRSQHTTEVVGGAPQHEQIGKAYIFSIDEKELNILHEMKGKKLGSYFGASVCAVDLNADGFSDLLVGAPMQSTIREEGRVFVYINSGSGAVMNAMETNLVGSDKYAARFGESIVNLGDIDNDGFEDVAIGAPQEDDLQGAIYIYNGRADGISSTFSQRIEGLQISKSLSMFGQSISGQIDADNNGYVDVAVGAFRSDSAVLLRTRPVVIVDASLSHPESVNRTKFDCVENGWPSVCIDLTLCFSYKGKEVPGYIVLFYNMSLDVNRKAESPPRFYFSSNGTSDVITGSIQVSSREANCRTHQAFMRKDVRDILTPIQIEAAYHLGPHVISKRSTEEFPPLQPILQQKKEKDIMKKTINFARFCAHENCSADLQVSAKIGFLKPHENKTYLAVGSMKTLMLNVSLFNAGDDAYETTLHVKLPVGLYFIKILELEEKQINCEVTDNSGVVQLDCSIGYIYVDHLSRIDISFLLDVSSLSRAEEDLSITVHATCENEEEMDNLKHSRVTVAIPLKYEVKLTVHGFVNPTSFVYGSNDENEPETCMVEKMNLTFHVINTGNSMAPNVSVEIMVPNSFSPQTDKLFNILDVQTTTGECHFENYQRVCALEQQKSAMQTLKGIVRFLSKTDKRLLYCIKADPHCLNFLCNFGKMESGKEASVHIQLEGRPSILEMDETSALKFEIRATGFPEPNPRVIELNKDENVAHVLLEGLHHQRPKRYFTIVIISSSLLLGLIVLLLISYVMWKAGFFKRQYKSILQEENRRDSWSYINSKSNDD
TAAR1 agonist = human TAAR1 agonists, primary screen, Fluo-8 calcium fluorescence, CHO RD-HGA16 cells. Trace amine-associated receptor 1 (Homo sapiens), Q96RJ0. 360,000 compounds, 0.99% hits. vehicle wells 0%, saturating PEA agonist 100%. activation, % at 3 µM;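 active = activation above the mean activation of all test compounds in the run plus 3 SD, cut at about 38% in these data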
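Assay system – CHO-derived RD-HGA16 cells with stable Gα16 and human TAAR1 · Compound dosing – one-point dosing at 3 µM (nominal) · Incubation – 17-24 h seeding, 75 min 37 °C dye, 30 min RT · Measured by – kinetic Fluo-8 calcium fluorescence · Control set – DMSO vehicle as 0%, PEA at EC100 as 100% · Repeats – single well for each compound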
* hit, by the source's call; i = inactive; . = no result shown; + = active, no number. Only some compounds are listed: those with a hit (about 2.6% of all), similar ones and a draw of the others.

SMILES	TAAR1 antag	Platelet DG rel	Rce1 inh	VLA-4 inh	TAAR1 agonist
NC(c1csc(Nc2nccc(C(F)(F)F)n2)n1)C1CCCCC1 (centres undefined)	30	.	.	.	44*
Cc1ccc(S(=O)(=O)NCCC(=O)NCCSc2ccc(Br)cc2)cc1	-8	9	i	11	-3
Cc1cn2c(=O)c(C(=O)N3CCN(c4ccccc4)CC3)cnc2s1	-15	-5	i	-60	5
COCOCCn1cc(CN2CCS(=O)(=O)N(Cc3ccc(-c4ccccc4)cc3)C(C(C)C)C2=O)nn1 (centres undefined)	4	.	.	.	4
COc1cc(/C=C2\SC(=Nc3ccccc3)NC2=O)cc(Cl)c1O	62*	6	i	-127	75*
Nn1c(SCC(=O)NC2CCS(=O)(=O)C2)nc2scc(-c3ccccc3)c2c1=O (centres undefined)	3	.	.	13	0
Cc1ccc(S(=O)(=O)N2CCCCC2)cc1NC(=O)c1ccncc1	13	.	.	.	2
Cc1cc(C)cc(OCC(O)CN2CCC(CN3C(=O)c4cccc5cccc(c45)C3=O)CC2)c1 (centres undefined)	0	-3	i	-26	39*
COc1cccc(C2=NOC(C(=O)NCc3ccccn3)C2)c1 (centres undefined)	-22	-3	i	-9	45*
Cc1nn(Cc2ccccc2)c(Cl)c1C(=O)OCc1nnc(-c2ccccc2)o1	51*	-1	i	7	18
C[C@@H]1CN([C@H](C)CO)C(=O)CCCn2nncc2CO[C@H]1CN(C)CC1CC1	-9	.	.	.	1
O=C(O)c1ccc(N/N=C/c2cc(Br)cs2)cc1	7	21	i	13	38*
Cc1ccc(S(=O)(=O)N2CC3(O)CN(C(=O)OC(C)C)N(C(=O)OC(C)C)CC3(OC(=O)NC3CCCC3)C2)cc1 (centres undefined)	49*	.	.	.	6
O=C(NCC(c1ccco1)N1CCc2ccccc2C1)c1ccccc1Br (centres undefined)	7	1	i	20	35
CSc1nnc(C(C)(C)C)c(=O)n1/N=C/c1ccccc1	-25	-1	i	0	22
COc1ccc(-c2cc(NC=O)c3ncc(-c4ccc(C(C)=O)cc4)n3c2)cn1	53*	.	.	.	9
O=C(Cc1cccc(NC(=O)C2CCCN(C(=O)CCc3ccccc3)C2)c1)Nc1ccc(C(=O)N2CCOCC2)cc1 (centres undefined)	-24	.	.	.	1
O=C1Cc2cc(S(=O)(=O)N3CCCCC3)ccc2N1	1	4	i	-6	1
CCc1ccc(N(CC(=O)NCc2ccco2)C(=O)CCC(=O)Nc2nccs2)cc1	5	-5	i	-4	7
COc1ccc(NC(=O)c2ccc(NC(=O)CCS(=O)(=O)c3cccs3)cc2)cc1	53*	-3	.	12	22
O=C(Nc1ccccc1F)c1c[nH]c(=O)[nH]c1=O	-16	66*	i	-3	1
CCCCCOC(=O)C1=C(C)Nc2ncnn2C1c1cccs1 (centres undefined)	57*	-3	i	3	15
NC(=S)N=Nc1c(O)n(Cc2ccc(F)cc2)c2ccccc12	32	5	+	-2	7
CC(C)(C)NC(=O)COC(=O)c1ccccc1Nc1ccc(SC(F)F)cc1	51*	-6	i	11	2
CCOc1ccccc1NC(=O)NCc1cccnc1	3	15	i	0	1
SMILES	TAAR1 antag	Platelet DG rel	Rce1 inh	VLA-4 inh	TAAR1 agonist
O=C1C(Oc2ccccc2)C(c2ccc3c(c2)OCO3)N1CCc1ccc(F)cc1 (centres undefined)	10	-15	i	8	1
CN(c1ccccc1)S(=O)(=O)c1ccc(C(=O)N2CCN(c3ccccc3)CC2)cc1	-17	.	.	.	2
COc1cc2c(cc1OC)-c1cc(Nc3cccc(C)c3)nc(=O)n1CC2	-3	86*	i	-5	7
COc1ccc(N(C)S(=O)(=O)c2cccc(C(=O)Nc3nnc(C)s3)c2)cc1	-9	.	.	-23	1
CC1(C(=O)NS(=O)(=O)c2ccccc2Cl)CCN1C(=O)c1ccccc1CCc1ccccc1 (centres undefined)	-8	.	.	.	3
CCOc1cc(CNC2CCCC2)ccc1OCc1ccccc1Cl	-10	-6	+	3	16
Cc1ccc(N/C=C/C(=O)c2ccc(C)cc2)cc1	6	-3	i	13	5
COC(=O)[C@H](Cc1ccccc1)NS(=O)(=O)N[C@@H](Cc1ccccc1)C(=O)OC	-15	.	.	4	4
COc1cccc2c1SCc1ccccc1C2CC(N)=O (centres undefined)	-46	2	i	1	8
COc1ccccc1NC(=O)Cn1nnc(-c2ccccc2NS(=O)(=O)c2ccccc2)n1	57*	1	i	3	3
Cc1c(CCC(=O)O)c(=O)oc2cc(OCc3cccc(F)c3)ccc12	3	-9	+	1	1
CCCCCc1ccc(-c2cn(CN3C(=O)c4ccccc4C3=O)nn2)cc1	1	7	i	0	0
CCOc1ccccc1Nc1cc2n(c(=O)n1)CCc1cc(OC)c(OC)cc1-2	2	90*	i	-10	4
O=[N+]([O-])c1ccc2nc(/C=C/c3ccc(Cl)cc3)[nH]c2c1	53*	1	i	4	4
O=C(Nc1ccc(Cl)cc1)C1C2CCC3C(CCC21)C3(Cl)Cl (centres undefined)	56*	.	.	.	4
CC(=O)OCCn1c2nc(=O)[nH]c(=O)c-2nc2cc(C)c(C)cc21	67*	-3	i	-20	138*
COc1cccc(NC(=O)c2ccc3c(c2)OCCO3)c1	2	52*	i	.	1
CCc1ccc(Nc2n[n+](-c3ccccc3)c(/C=C/c3ccccc3)s2)cc1	.	6	+	12	.
CC(NC(=O)C1CCC(CNS(=O)(=O)c2ccc3c(c2)C(C)(C)C(=O)N3C)CC1)c1ccccc1 (centres undefined)	-14	-2	i	-1	1
N#Cc1c(-c2ccccc2)cc2nc3ccccc3n2c1N	41	13	i	-8	4
CCC(C)(C)n1nnnc1C(c1cc2ccc(OC)cc2[nH]c1=O)N1CCc2ccccc2C1 (centres undefined)	3	10	i	2	75*
O=C(COc1ccc([N+](=O)[O-])cc1)NNC(=S)NC(=O)c1ccc(Br)cc1	-16	10	i	61*	1
Cc1ccc(C(=O)NCCc2cccs2)cc1	-1	-9	i	-19	0
Cc1ccccc1C(=O)N1CCC2CC1c1cc(-c3ccc(F)cc3)ccc12 (centres undefined)	59*	.	.	.	0
C=CC[C@]12C[C@@]3(O[C@H](c4ccc(C(F)(F)F)cc4)N=C3C[C@H](c3ccc(OC)cc3)[C@H]1C)N(Cc1ccncc1)C2=O	-45	.	.	.	0
CC1CCN(Cc2c(C(=O)N/N=C/c3cccc(C(F)(F)F)c3)nnn2-c2nonc2N)CC1	-32	7	+	-1	-3
CC(C)n1ncc2c(C(=O)NCCOc3ccccc3F)cc(C3CC3)nc21	50*	.	.	5	2
